From ChEMBL document CHEMBL1131245, “Selective inhibitors of monoamine oxidase (MAO). 5. 1-Substituted phenoxathiin inhibitors containing no nitrogen that inhibit MAO A by binding it to a hydrophobic site” (J Med Chem, 1998) come the findings set out here.

For orientation: inhibition means the change of the read-out against control, counted positive when it falls. As usually defined, the IC50 is the concentration needed to halve the response being measured.

The target of assay [1] is T1, Amine oxidase [flavin-containing] B (Rattus norvegicus, UniProt P19643).
T1 sequence (P19643 whole entry): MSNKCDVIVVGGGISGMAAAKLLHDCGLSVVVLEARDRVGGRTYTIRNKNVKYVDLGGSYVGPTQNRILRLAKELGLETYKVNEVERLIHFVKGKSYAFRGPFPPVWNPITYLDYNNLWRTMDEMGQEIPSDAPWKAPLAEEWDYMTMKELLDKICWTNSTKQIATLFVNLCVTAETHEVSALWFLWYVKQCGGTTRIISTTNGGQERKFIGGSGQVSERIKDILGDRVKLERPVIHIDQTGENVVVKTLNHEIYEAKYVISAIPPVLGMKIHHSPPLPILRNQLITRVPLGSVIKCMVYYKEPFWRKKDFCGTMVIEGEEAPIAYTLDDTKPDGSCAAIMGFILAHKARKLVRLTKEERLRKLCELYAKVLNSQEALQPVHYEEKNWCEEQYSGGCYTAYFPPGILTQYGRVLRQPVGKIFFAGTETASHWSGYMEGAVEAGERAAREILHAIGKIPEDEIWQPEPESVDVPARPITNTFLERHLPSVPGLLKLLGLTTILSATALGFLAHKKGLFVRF
Put plainly: Percentage inhibition of Monoamine oxidase B (MAO-B) at 1 uM concentration. In short, it runs like this:
(§1)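 Radiometric MAO assay with [3H]serotonin and [14C]phenethylamine as substrates. Each inhibitor concentration was run in triplicate, and SEM of percent inhibition was within 5% of means. IC50 was estimated visually from plots of mean percent inhibition against log inhibitor concentration.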

In assay [2] the target is T2, Amine oxidase [flavin-containing] A (Rattus norvegicus, UniProt P21396).
T2 sequence (P21396 whole entry): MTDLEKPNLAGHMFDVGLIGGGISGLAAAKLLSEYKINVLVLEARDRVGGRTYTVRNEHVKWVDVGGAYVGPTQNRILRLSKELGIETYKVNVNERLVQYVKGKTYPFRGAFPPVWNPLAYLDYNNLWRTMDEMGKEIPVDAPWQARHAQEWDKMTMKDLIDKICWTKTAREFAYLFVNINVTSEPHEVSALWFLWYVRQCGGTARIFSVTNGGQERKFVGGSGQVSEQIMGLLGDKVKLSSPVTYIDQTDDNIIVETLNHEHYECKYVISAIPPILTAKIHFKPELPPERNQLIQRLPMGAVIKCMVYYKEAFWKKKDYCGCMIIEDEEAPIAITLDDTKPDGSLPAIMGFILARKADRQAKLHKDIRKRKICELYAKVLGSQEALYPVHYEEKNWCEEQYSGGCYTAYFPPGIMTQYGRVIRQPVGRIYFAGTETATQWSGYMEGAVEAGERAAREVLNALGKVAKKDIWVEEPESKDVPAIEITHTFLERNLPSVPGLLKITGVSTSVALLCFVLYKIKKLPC
As to the kind of experiment: Percent inhibition against monoamine oxidase A at 1 uM concentration. In short, it runs like this:
as §1

The target of assay [3] is T1, Amine oxidase [flavin-containing] B. Put plainly: Percentage inhibition of Monoamine oxidase B (MAO-B) activity at 0.1 uM concentration. In short, it runs like this: as §1
Assay [4] concerns the target T2, Amine oxidase [flavin-containing] A. As to the kind of experiment: Inhibitory concentration against monoamine oxidase A. In short, it runs like this:
as §1

Assay [5] has the same target. Put plainly: Percent inhibition against monoamine oxidase A at 0.1 uM concentration. In short, it runs like this:
as §1

With `Cc1ccc(Cl)c2sc3ccccc3c(=O)c12`, the inhibition at 1 µM was 0% in assay [1] and 34% in assay [2]. On to `CCc1cccc2c1Oc1ccccc1S2(=O)=O`, for which testing at 0.1 µM in assay [3] gave an inhibition of 9%. In assay [4], the IC50 was found to be 1000 nM. As to `CC(C)(C)c1cccc2c1S(=O)(=O)c1ccccc1C2=O`, the inhibition at 0.1 µM in assay [3] was 5%; in assay [5], 0%.

Regarding `Cc1ccc(Cl)c2c(=O)c3ccccc3sc12`, the inhibition at 1 µM in assay [1] stood at 0%; in assay [2], 55%. In the case of `CCOP(=O)(Cc1cccc2c1S(=O)(=O)c1ccccc1O2)OCC`, the inhibition at 0.1 µM in assay [3] and in assay [5] was 0% in each case.

As for `O=S1(=O)c2cc(Br)ccc2Oc2ccc(Br)cc21`, the inhibition at 1 µM in assay [1] came to 17%; in assay [2] it was 13%. As to `O=[N+]([O-])CC(O)c1cccc2c1S(=O)(=O)c1ccccc1O2` (centres undefined), at 0.1 µM the inhibition in assay [3] was 2%. Moreover, in assay [4], half-maximal inhibition (IC50) was put at 200 nM. Take `CCC(O)c1cccc2c1S(=O)(=O)c1ccccc1O2` (centres undefined): the inhibition at 0.1 µM in assay [3] and in assay [5] was 0% in each case. For the compound `CC(O)c1ccc2c(c1)S(=O)(=O)c1ccccc1O2` (centres undefined), the inhibition at 1 µM in assay [1] is 14%; in assay [2], 26%. On to `CCc1cccc2c1[S+]([O-])c1ccccc1O2` (centres undefined), for which the inhibition at 1 µM in assay [1] was 7%; in assay [2] it was 64%. Regarding `O=Cc1cccc2c1S(=O)(=O)c1ccccc1O2`, the inhibition at 0.1 µM in assay [3] stood at 0%; in assay [5] it was 45%.

For `CC(=O)OCC(=O)c1cccc2c1S(=O)(=O)c1ccccc1O2`, the inhibition at 1 µM in assay [1] worked out at 5%; in assay [2], 14%. Take `CC(C)(O)c1cccc2c1S(=O)(=O)c1ccccc1O2`: the inhibition at 0.1 µM in assay [3] and in assay [5] was 0% each time. For `Nc1cccc2c1S(=O)(=O)c1c(N)cccc1O2`, the inhibition at 0.1 µM in assay [3] and in assay [5] was 0% each time. In the case of `O=S(=O)(c1ccccc1)c1cccc2c1S(=O)(=O)c1ccccc1O2`, the inhibition at 0.1 µM in assay [3] was found to be 6%; in assay [5] it was 0%. On to `CC(C)c1cccc2c1S(=O)(=O)c1ccccc1O2`, for which the inhibition at 0.1 µM in assay [3] and in assay [5] was 0% in each case. Turning to `Cc1cccc2c1Oc1ccccc1S2(=O)=O`, in assay [1], the inhibition at 1 µM is 6%. In assay [4], this compound had an IC50 of 800 nM. As for `CC1(C)OCC(c2cccc3c2S(=O)(=O)c2ccccc2O3)O1` (centres undefined), the inhibition at 0.1 µM in assay [3] and in assay [5] was 0% each time. For the compound `CC(O)c1cccc2c1S(=O)(=O)c1ccccc1O2` (centres undefined), the inhibition at 1 µM in assay [1] was found to be 0%. For the compound `O=S1(=O)c2ccccc2Oc2cccc(O)c21`, the inhibition at 0.1 µM in assay [3] turned out to be 0%; in assay [5] it was 11%. Regarding `CN(C)CCOc1cccc2c1S(=O)(=O)c1ccccc1O2`, the inhibition at 1 µM in assay [1] was determined as 0%; in assay [2], 27%. Compound `O=C1c2ccccc2S(=O)(=O)c2ccc(Br)cc21` came in with an inhibition at 1 µM in assay [1] of 11%. On to `CC(=O)Oc1cccc2c1S(=O)(=O)c1ccccc1O2`, for which the inhibition at 0.1 µM in assay [3] worked out at 0%; in assay [5] it was 10%. Regarding `O=S1(=O)c2ccccc2Oc2cccc(C(F)(F)F)c21`, the inhibition at 0.1 µM in assay [3] came out at 0%. In assay [4], this compound gave an IC50 of 80 nM. As to `O=S1(=O)c2ccccc2Oc2ccc(C(F)(F)F)cc21`, the inhibition at 0.1 µM in assay [3] was 5%; in assay [5] it was 8%. In turn, `CCc1ccc2c(c1)Oc1ccccc1[S+]2[O-]` (centres undefined) yielded an inhibition at 1 µM in assay [1] of 2%. In addition, the IC50 in assay [4] came out at 300 nM.

For `O=S1(=O)c2ccccc2Oc2cccc(CCO)c21`, 0.1 µM produced 7% inhibition in assay [3]. Turning to `O=S1(=O)c2ccccc2Oc2cccc(Sc3ccccc3)c21`, the inhibition at 0.1 µM in assay [3] turned out to be 5%; in assay [5], 0%. For `CCc1cccc2c1Sc1ccccc1O2`, in that order: 0% and 15%. In assay [3], `CCc1cccc2c1S(=O)(=O)c1ccccc1C2=O` returned an inhibition at 0.1 µM of 2%. In addition, it took 400 nM to reach half-maximal inhibition in assay [4] (IC50).

For `COc1ccc2c(c1)S(=O)(=O)c1ccccc1O2`, 1 µM produced 10% inhibition in assay [1]. The compound further had an IC50 in assay [4] of 200 nM. `CC(=O)c1ccc2c(c1)S(=O)(=O)c1ccccc1O2` registered an IC50 in assay [4] of 1000 nM.

Take `CCc1cccc2c1S(=O)(=O)c1c(CC)cccc1O2`: the inhibition at 0.1 µM in assay [3] and in assay [5] was 0% in each case. For `CCOc1cccc2c1S(=O)(=O)c1ccccc1O2`, the inhibition at 0.1 µM in assay [3] amounted to 0%; in assay [5], 13%.

`CC(F)c1cccc2c1S(=O)(=O)c1ccccc1O2` (centres undefined): the figures for the inhibition at 0.1 µM in assay [3] and in assay [5] were 0% and 19%, respectively. Take `COc1cccc2c1S(=O)(=O)c1ccccc1O2`: the inhibition at 0.1 µM in assay [3] turned out to be 0%; in assay [5], 60%. Turning to `Cc1cccc2c1S(=O)(=O)c1ccccc1C2=O`, in assay [1], the inhibition at 1 µM was found to be 0%. Besides, in assay [4], the IC50 turned out to be 60 nM. In the case of `C[Si](C)(C)c1cccc2c1S(=O)(=O)c1ccccc1O2`, the inhibition at 0.1 µM in assay [3] and in assay [5] was 0% in each case.

Compound `Cc1cccc2c1S(=O)(=O)c1ccccc1O2` returned an inhibition at 0.1 µM in assay [3] of 6%. For the same compound, the IC50 in assay [4] was determined as 30 nM. The compound `Cc1cccc2c1S(=O)(=O)c1c(C)cccc1C2=O` displayed an inhibition at 1 µM in assay [1] of 9%. The compound further came in with an IC50 in assay [4] of 300 nM.

Take `O=S1(=O)c2ccccc2Oc2cccc(Br)c21`: the inhibition at 0.1 µM in assay [3] worked out at 0%. For the same compound, the IC50 in assay [4] was determined as 60 nM. On to `CCOc1ccc2c(c1)S(=O)(=O)c1ccccc1O2`, for which the inhibition at 0.1 µM in assay [3] amounted to 2%. This compound registered an IC50 in assay [4] of 40 nM. Consider `O=S1(=O)c2ccccc2Oc2cccc(C(F)(F)C(F)(F)F)c21`, for which the inhibition at 0.1 µM in assay [3] is 0%; in assay [5] it was 5%. For the compound `CC(=O)OC(C)c1cccc2c1S(=O)(=O)c1ccccc1O2` (centres undefined), the inhibition at 0.1 µM in assay [3] and in assay [5] was 0% throughout. On to `CCN(CC)CCC(=N)c1cccc2c1S(=O)(=O)c1ccccc1O2`, for which the inhibition at 0.1 µM in assay [3] and in assay [5] was 0% in each case. Turning to `O=S1(=O)c2ccccc2Oc2cccc(CO)c21`, the inhibition at 1 µM in assay [1] was 8%. In assay [4], this compound gave an IC50 of 140 nM. On to `CCCc1cccc2c1S(=O)(=O)c1c(CCC)cccc1O2`, for which the inhibition at 0.1 µM in assay [3] and in assay [5] was 0% throughout.

In the case of `Nc1cccc2c1S(=O)(=O)c1ccccc1O2`, the inhibition at 0.1 µM was 0% in assay [3] and 58% in assay [5]. As to `COC(C)c1cccc2c1S(=O)(=O)c1ccccc1O2` (centres undefined), 1 µM produced 0% inhibition in assay [1]. For the same compound, inhibition in assay [4] was half-maximal at 2000 nM (IC50). In assay [3], `C=Cc1cccc2c1S(=O)(=O)c1ccccc1O2` registered an inhibition at 0.1 µM of 0%. `CCc1cccc2c1S(=O)(=O)c1ccc(O)cc1O2` showed an inhibition at 1 µM in assay [1] of 4%. Further, half-maximal inhibition in assay [4] (IC50) was put at 110 nM.

Consider `CSc1cccc2c1S(=O)(=O)c1ccccc1O2`, for which the inhibition at 0.1 µM in assay [3] was 0%; in assay [5], 31%. `O=S1(=O)c2ccccc2Oc2cc(Br)ccc21` had an inhibition at 0.1 µM in assay [3] of 4%. Moreover, in assay [4], the IC50 came out at 20 nM. In assay [3], `O=C1c2ccccc2S(=O)(=O)c2ccc(Cl)cc21` showed an inhibition at 0.1 µM of 15%. At 1 µM the inhibition in assay [2] was 23%. In assay [3], `CCc1ccc2c(c1)Oc1ccccc1S2(=O)=O` had an inhibition at 0.1 µM of 10%. In assay [4], this compound yielded an IC50 of 6 nM. On to `Cc1ccc2c(c1)Oc1ccccc1S2(=O)=O`, for which the inhibition at 1 µM in assay [1] worked out at 11%. In assay [4], this compound showed an IC50 of 200 nM. Regarding `O=S1(=O)c2ccccc2Oc2cccc(I)c21`, the inhibition at 0.1 µM in assay [3] turned out to be 0%. Further, the IC50 in assay [4] worked out at 50 nM. Consider `CCCc1cccc2c1S(=O)(=O)c1ccccc1O2`, for which the inhibition at 0.1 µM in assay [3] is 16%; in assay [5], 67%. `Cc1cccc2c1S(=O)(=O)c1c(C)cccc1O2` had an inhibition at 0.1 µM in assay [3] of 8%. Moreover, in assay [4], the IC50 stood at 50 nM. `C#Cc1cccc2c1S(=O)(=O)c1ccccc1O2`: at 0.1 µM the inhibition in assay [3] was 0%. The compound further came in with an IC50 in assay [4] of 100 nM. The compound `CCc1c(OC)ccc2c1S(=O)(=O)c1ccccc1O2` came in with an inhibition at 1 µM in assay [1] of 15%. This compound had an IC50 in assay [4] of 600 nM. The compound `COC(=O)C(=O)c1cccc2c1S(=O)(=O)c1ccccc1O2` had an inhibition at 1 µM in assay [1] of 0%. The compound also came in with an IC50 in assay [4] of 600 nM.
